This is an account of results in publication PMC8001668 (International Journal of Nanomedicine, 2021).

Data set [1] in a line: Plasma pharmacokinetics. It counts as in vivo. The conditions noted are these: SD rats plasma, intraperitoneal, free group received DAS + ROZ. Summed up: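 Female SD rats (5 per group) got an intraperitoneal dose of either the free two-drug combination or the micelle formulation, at 5 mg/kg of the kinase inhibitor. Blood (0.3 mL) was taken from 0 min to 24 h and spun at 4000 rpm for 10 min. Plasma (100 µL) was mixed with methanol (300 µL) plus diclofenac sodium internal standard, spun, and analysed by HPLC. Parameters were derived from the concentration–time data.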

The subject of data set [2] is MDA-MB-231 cells. Briefly: In vitro cytotoxicity, MTT assay. It is filed as cell-based, Human. The settings on record: for IC50: Homo sapiens.
For data set [3], the system named is MCF-7 cells. Briefly: Transwell migration experiment. It is filed as cell-based, Human. The conditions noted are these: 24 h treatment.
Data set [4] has as its system MCF-7 cells. Briefly: In vitro cytotoxicity, MTT assay. It counts as cell-based, Human. The settings on record: for IC50: Homo sapiens.
Data set [5] concerns MDA-MB-231 cells. The data set is described as follows: Transwell migration experiment. The conditions noted are these: 24 h treatment. It counts as cell-based, Human.

Structures are written as SMILES.

On to `CN(CCOc1ccc(CC2SC(=O)NC2=O)cc1)c1ccccn1` (centres unmarked) [ROZ, rosiglitazone], for which the “AUC0–24 of ROZ” value in data set [1] (DAS dose 5 mg/kg) was determined as 41060 ± 10850 ng·h/mL. In addition, the “AUC0–∞ of ROZ” value in data set [1] (DAS dose 5 mg/kg) came to 41340 ± 10680 ng·h/mL. For the same molecule, the half-inhibitory concentration (IC50) was determined as 259 ± 27.5 µM in data set [2] (MDA-MB-231, 48 h) and 102 ± 6.2 µM in data set [4] (MCF7, 48 h). The cell survival rate result is on record as “higher than 90%” in data set [2] (MDA-MB-231 cells, 24 h incubation) and “higher than 90%” in data set [4] (MCF-7 cells, 24 h incubation). The “number of cells penetrating the membrane (migration)” value in data set [3] and in data set [5] was “significantly reduced” each time.
With `Cc1nc(Nc2ncc(C(=O)Nc3c(C)cccc3Cl)s2)cc(N2CCN(CCO)CC2)n1` [DAS, Dasatinib], the “AUC0-∞ of DAS” value in data set [1] (DAS 5 mg/kg) came to 2380 ± 1120 ng·h/mL. For the same molecule, in data set [1] (DAS 5 mg/kg), the “AUC0–24 of DAS” value was found to be 2260 ± 930 ng·h/mL. The IC50 was determined as 73.6 ± 3.8 µM in data set [2] (MDA-MB-231, 24 h); 64.7 ± 2.63 µM in data set [2] (MDA-MB-231, 48 h); 52 ± 6.83 µM in data set [4] (MCF7, 24 h); 31.2 ± 2.8 µM in data set [4] (MCF7, 48 h).

By IC50 is commonly meant the concentration that gives 50% inhibition. Higher therefore signals weaker potency.
